From PMC6586500 (SLAS discovery : advancing life sciences R & D, 2019)
Square brackets hold non-standard residues; d marks the D form. Peptide text beside a SMILES is read from it. * marks the point of attachment. Benzoyl(4-tBu) = CC(C)(C)c1ccc(C(=O)*)cc1; Lys(Et2) = CCN(CC)CCCC[C@H](N)C(=O)O

Experiments:
CBX5 = CBX5 (Homo sapiens, UniProt P45973); details: affinity of CBX5 for H3K9me3; cited from earlier work
MPP8 [1] = target: T1, MPP8 (Homo sapiens, UniProt Q99549); details: MPP8 binding the tracer peptide H3K9me3; cited from earlier work
T1 sequence (Q99549 55-116): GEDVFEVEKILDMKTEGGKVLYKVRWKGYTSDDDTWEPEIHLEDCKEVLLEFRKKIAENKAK

CBX2 = target: T2, CBX2 (Homo sapiens, UniProt Q14781); assay: TR-FRET competition assay, CBX2 chromodomain with UNC4195 tracer; assay type: binding
T2 sequence (Q14781 9-66): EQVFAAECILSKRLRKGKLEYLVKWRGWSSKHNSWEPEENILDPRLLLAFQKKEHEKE
In short: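 His-tagged protein, biotinylated tracer and TR-FRET reagent (Eu-streptavidin, anti-6X-His ULight antibody) premixed in 20 mM Tris pH 7.5, 150 mM NaCl, 0.05% Tween 20, 2 mM DTT. Added to plates pre-stamped from 10 mM DMSO stocks (100X). Shaken 1 min, spun 1000 x g 2 min, 1 h dark. DMSO and competitor full-column controls per plate. Follow-up used 10-point threefold dilutions and a four-parameter fit for IC50.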

CBX7 = target: T3, CBX7 (Homo sapiens, UniProt O95931); assay: TR-FRET competition assay, CBX7 chromodomain with UNC4195 tracer; assay type: binding
T3 sequence (O95931 8-62): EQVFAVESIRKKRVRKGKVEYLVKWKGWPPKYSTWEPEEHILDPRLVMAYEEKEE

MPP8 [2] = target: T1, MPP8; assay: TR-FRET competition assay, MPP8 chromodomain with H3K9me3 tracer; assay type: binding
In short: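 His-tagged protein plus biotinylated tracer peptide with Eu-streptavidin and anti-6X-His ULight antibody, in 20 mM Tris pH 7.5, 150 mM NaCl, 0.05% Tween 20, 2 mM DTT; 10 µL total. Test compound: 16-point threefold dilution in buffer, in triplicate. Mixed, centrifuged, equilibrated 1 h in the dark, then read. Percent inhibition relative to DMSO (0%) and 100 µM competitor (100%); four-parameter fit gives IC50.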

CBX5, sequence (P45973 18-75): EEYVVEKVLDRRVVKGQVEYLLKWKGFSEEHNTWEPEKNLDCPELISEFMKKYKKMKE

IC50 (CBX2) | inhibition (CBX2; single-dose 25 µM, pilot screen in duplicate, 100% = 100 µM UNC3866) | IC50 (CBX7) | IC50 (MPP8 [2]) | Molecule | Kd (CBX5) | affinity (MPP8 [1])
– | – | – | – | ARTKQTARK(Me3)STGGKAPRKQL-K(Biotin)-NH2 [H3K9me3] | ~30000 nM | sub-micromolar
1500 nM | 100% | 60 nM | 1000 nM | CCN(CC)CCCC[C@H](NC(=O)[C@H](CC(C)C)NC(=O)[C@H](C)NC(=O)[C@H](Cc1ccccc1)NC(=O)c1ccc(C(C)(C)C)cc1)C(=O)N[C@@H](CO)C(=O)OC [UNC3866] ({Benzoyl(4-tBu)}-FAL[Lys(Et2)]S-OMe) | – | –
